Results taken from ChEMBL document CHEMBL4813947, “New dual ATP-competitive inhibitors of bacterial DNA gyrase and topoisomerase IV active against ESKAPE pathogens” (Eur J Med Chem, 2021).
Values after ≈ are worked out from the molar mass of the structure shown.

Experiments:
[1] = tested on: human topoisomerase 2alpha; experiment: Selectivity ratio of IC50 for inhibition of human topoisomerase 2alpha to IC50 for inhibition of Escherichia coli topoisomerase IV; assay type: toxicity; conditions: read-out: Ratio IC50
[2] = Inhibition of Staphylococcus aureus topoisomerase assessed as reduction in relaxation of supercoiled pNO1 DNA measured after 30 mins by fluorescence assay
In short: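 Enzyme run per an earlier-reported procedure; IC50 fitted from seven inhibitor concentrations, mean of three independent measurements.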

Staphylococcus aureus [3] = experiment: Antibacterial activity against Staphylococcus aureus ATCC 29213 assessed as inhibition of bacterial growth by CLSI protocol based broth microdilution assay; assay type: functional
Staphylococcus aureus [4] = experiment: Antibacterial activity against methicillin-resistant Staphylococcus aureus ATCC 43300 assessed as inhibition of bacterial growth by CLSI protocol based broth microdilution assay; assay type: functional
In short: (§1)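 Minimum inhibitory concentration by standard serial broth microdilution following CLSI guidelines. Medium was MHBII broth (22 g/L powder: beef extract, casein acid hydrolysate, starch), with MHBII agar (14 g agar per L broth). Where noted, assayed without and with efflux pump substrate phenylalanine-arginine β-naphthylamide (PAβN).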

Enterococcus faecalis = experiment: Antibacterial activity against Enterococcus faecalis ATCC 29212 assessed as inhibition of bacterial growth by CLSI protocol based broth microdilution assay; assay type: functional
Acinetobacter baumannii [5] = experiment: Antibacterial activity against Acinetobacter baumannii ATCC 17978 assessed as inhibition of bacterial growth by CLSI protocol based broth microdilution assay; assay type: functional
Klebsiella pneumoniae = experiment: Antibacterial activity against Klebsiella pneumoniae ATCC 10031 assessed as inhibition of bacterial growth by CLSI protocol based broth microdilution assay; assay type: functional
Escherichia coli [6] = experiment: Antibacterial activity against Escherichia coli ATCC 25922 assessed as inhibition of bacterial growth by CLSI protocol based broth microdilution assay; assay type: functional
Staphylococcus aureus [7] = experiment: Antibacterial activity against methicillin-resistant Staphylococcus aureus ATCC 43300 harboring GyrB R144I mutant assessed as inhibition of bacterial growth by CLSI protocol based broth microdilution assay; assay type: functional; in short: as §1
Staphylococcus aureus [8] = experiment: Antibacterial activity against methicillin-resistant Staphylococcus aureus ATCC 43300 harboring GyrB T173A mutant assessed as inhibition of bacterial growth by CLSI protocol based broth microdilution assay; assay type: functional; in short: as §1
Staphylococcus aureus [9] = experiment: Antibacterial activity against vancomycin-resistant wild type Staphylococcus aureus ATCC 700699 assessed as inhibition of bacterial growth by CLSI protocol based broth microdilution assay; assay type: functional; in short: as §1
Escherichia coli [10] = experiment: Antibacterial activity against wild type Escherichia coli MG1655 assessed as inhibition of bacterial growth by CLSI protocol based broth microdilution assay; assay type: functional; in short: as §1
Escherichia coli [11] = experiment: Antibacterial activity against Escherichia coli MG1655 in presence of efflux pump inhibitor PAbetaN assessed as inhibition of bacterial growth by CLSI protocol based broth microdilution assay; assay type: functional
Escherichia coli [12] = experiment: Antibacterial activity against Escherichia coli MG1655 harboring GyrB R136C mutant assessed as inhibition of bacterial growth in presence of efflux pump inhibitor PAbetaN by CLSI protocol based broth microdilution assay; assay type: functional; in short: as §1
Acinetobacter baumannii [13] = experiment: Antibacterial activity against clinical isolate ciprofloxacin resistance Acinetobacter baumannii ATCC BAA-1605 assessed as inhibition of bacterial growth by CLSI protocol based broth microdilution assay; assay type: functional; in short: as §1
Escherichia coli [14] = experiment: Antibacterial activity against Escherichia coli 20204 assessed as inhibition of bacterial growth by CLSI protocol based broth microdilution assay; assay type: functional
Escherichia coli [15] = experiment: Antibacterial activity against clinical isolate ciprofloxacin resistance Escherichia coli 31995 assessed as inhibition of bacterial growth by CLSI protocol based broth microdilution assay; assay type: functional; in short: as §1
Escherichia coli [16] = experiment: Antibacterial activity against clinical isolate ciprofloxacin resistance Escherichia coli 31859 assessed as inhibition of bacterial growth by CLSI protocol based broth microdilution assay; assay type: functional; in short: as §1
[17] = target: DNA topoisomerase 2-alpha (Homo sapiens, UniProt P11388); experiment: Inhibition of human topoisomerase 2alpha assessed as reduction in relaxation of supercoiled DNA fluorescence-based microplate reader assay
Chain of DNA topoisomerase 2-alpha (P11388 whole entry): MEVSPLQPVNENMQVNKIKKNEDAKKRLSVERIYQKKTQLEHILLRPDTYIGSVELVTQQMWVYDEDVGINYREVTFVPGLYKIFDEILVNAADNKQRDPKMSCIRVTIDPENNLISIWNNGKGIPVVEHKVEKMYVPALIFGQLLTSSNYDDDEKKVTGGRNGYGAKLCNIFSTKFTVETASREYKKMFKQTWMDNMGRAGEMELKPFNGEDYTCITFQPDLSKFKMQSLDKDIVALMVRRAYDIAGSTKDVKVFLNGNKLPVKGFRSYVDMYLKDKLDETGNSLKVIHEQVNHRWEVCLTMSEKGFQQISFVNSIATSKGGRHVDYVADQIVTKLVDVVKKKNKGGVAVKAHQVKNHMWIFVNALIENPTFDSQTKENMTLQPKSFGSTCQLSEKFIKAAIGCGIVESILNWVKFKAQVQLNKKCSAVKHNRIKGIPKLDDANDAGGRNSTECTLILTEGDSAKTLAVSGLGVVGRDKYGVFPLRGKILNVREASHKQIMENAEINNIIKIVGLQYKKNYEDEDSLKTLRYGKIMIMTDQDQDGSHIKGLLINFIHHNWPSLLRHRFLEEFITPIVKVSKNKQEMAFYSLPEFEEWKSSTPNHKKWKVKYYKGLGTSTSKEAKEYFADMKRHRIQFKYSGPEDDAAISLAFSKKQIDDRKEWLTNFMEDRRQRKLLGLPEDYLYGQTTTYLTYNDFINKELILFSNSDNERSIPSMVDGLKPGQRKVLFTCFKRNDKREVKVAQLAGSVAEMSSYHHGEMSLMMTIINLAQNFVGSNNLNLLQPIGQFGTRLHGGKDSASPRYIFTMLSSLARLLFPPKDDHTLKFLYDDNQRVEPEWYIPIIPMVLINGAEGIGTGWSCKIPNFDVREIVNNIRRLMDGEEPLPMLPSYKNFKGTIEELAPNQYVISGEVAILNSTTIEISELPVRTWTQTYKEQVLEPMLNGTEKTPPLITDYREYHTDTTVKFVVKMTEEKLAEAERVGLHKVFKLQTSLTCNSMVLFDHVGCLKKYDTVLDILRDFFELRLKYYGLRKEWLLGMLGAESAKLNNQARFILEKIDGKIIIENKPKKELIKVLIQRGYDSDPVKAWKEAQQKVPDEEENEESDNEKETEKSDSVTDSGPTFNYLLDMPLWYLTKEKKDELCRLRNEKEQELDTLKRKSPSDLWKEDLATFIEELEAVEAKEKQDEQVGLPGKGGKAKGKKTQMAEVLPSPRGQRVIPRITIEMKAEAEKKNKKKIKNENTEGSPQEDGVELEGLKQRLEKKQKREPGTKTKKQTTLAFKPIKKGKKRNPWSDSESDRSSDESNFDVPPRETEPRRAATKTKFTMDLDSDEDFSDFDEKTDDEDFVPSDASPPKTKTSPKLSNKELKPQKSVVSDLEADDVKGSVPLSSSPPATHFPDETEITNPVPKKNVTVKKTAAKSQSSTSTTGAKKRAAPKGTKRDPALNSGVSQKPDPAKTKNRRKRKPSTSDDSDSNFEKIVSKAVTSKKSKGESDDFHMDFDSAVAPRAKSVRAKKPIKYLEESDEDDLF
In short: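 Human topoisomerase IIα, 1.5 U with 0.75 µg supercoiled pNO1 plasmid, 1 mM ATP, pH 7.5 Tris/MgCl2/NaCl/DTT buffer, 37 °C 30 min. Stopped with TF buffer pH 5.0, then triplex capture on immobilized biotinylated oligonucleotide 30 min at room temperature. Dye fluorescence read (ex 485/em 537 nm). IC50 from seven concentrations, mean of three runs; etoposide control.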

Staphylococcus aureus [18] = experiment: Ratio of MIC for methicillin-resistant Staphylococcus aureus ATCC 43300 harboring GyrB R144I mutant to MIC for methicillin-resistant wild type Staphylococcus aureus ATCC 43300; assay type: functional
Staphylococcus aureus [19] = experiment: Ratio of MIC for methicillin-resistant Staphylococcus aureus ATCC 43300 harboring GyrB T173A mutant to MIC for methicillin-resistant wild type Staphylococcus aureus ATCC 43300; assay type: functional
Staphylococcus aureus [20] = experiment: Ratio of MIC for vancomycin-resistant Staphylococcus aureus ATCC 700699 harboring GyrB R144I mutant to MIC for vancomycin-resistant wild type Staphylococcus aureus ATCC 700699; assay type: functional
Staphylococcus aureus [21] = experiment: Ratio of MIC for vancomycin-resistant Staphylococcus aureus ATCC 700699 harboring GyrB […] mutant to MIC for vancomycin-resistant wild type Staphylococcus aureus ATCC 700699; assay type: functional
Escherichia coli [22] = experiment: Ratio of MIC for Escherichia coli MG1655 harboring GyrB R136C mutant in presence of efflux pump inhibitor PAbetaN to MIC for wild type Escherichia coli MG1655 in presence of efflux pump inhibitor PAbetaN; assay type: functional
[23] = tested on: human topoisomerase 2alpha; experiment: Selectivity ratio of IC50 for inhibition of human topoisomerase 2alpha to IC50 for inhibition of Escherichia coli DNA gyrase; assay type: toxicity; conditions: read-out: Ratio IC50
[24] = tested on: human topoisomerase 2alpha; experiment: Selectivity ratio of IC50 for inhibition of human topoisomerase 2alpha to IC50 for inhibition of Staphylococcus aureus topoisomerase IV; assay type: toxicity; conditions: read-out: Ratio IC50
[25] = Ratio of genotoxicity in CHO-K1 cells by invitro micronucleus test to MIC for Enterococcus faecalis ATCC 29212; assay type: toxicity, cell-based; conditions: hamster
[26] = Ratio of genotoxicity in CHO-K1 cells by invitro micronucleus test to MIC for methicillin-resistant wild type Staphylococcus aureus ATCC 43300; assay type: toxicity, cell-based; conditions: hamster
[27] = Ratio of genotoxicity in CHO-K1 cells by invitro micronucleus test to MIC for vancomycin-resistant Staphylococcus aureus ATCC 700699; assay type: toxicity, cell-based; conditions: hamster
[28] = Ratio of genotoxicity in CHO-K1 cells in presence of rat liver S9 fraction by invitro micronucleus test to MIC for Enterococcus faecalis ATCC 29212; assay type: toxicity, cell-based; conditions: CHO-K1 cells with rat liver S9 fraction
[29] = Ratio of genotoxicity in CHO-K1 cells in presence of rat liver S9 fraction by invitro micronucleus test to MIC for methicillin-resistant wild type Staphylococcus aureus ATCC 43300; assay type: toxicity, cell-based; conditions: CHO-K1 cells with rat liver S9 fraction
[30] = Genotoxicity in CHO-K1 cells upto 16 uM by invitro micronucleus test; assay type: cell-based, Cricetulus griseus; conditions: chinese hamster
[31] = Genotoxicity in CHO-K1 cells upto 62 uM by in presence of rat liver S9 fraction invitro micronucleus test; assay type: subcellular, Cricetulus griseus; conditions: chinese hamster
[32] = Drug metabolism in rat liver S9 fraction assessed as hydroxylated methyl-pyrrole moiety metabolite; assay type: ADME, subcellular
[33] = Drug metabolism in rat liver S9 fraction assessed as direct glucuronide conjugate; assay type: ADME, subcellular
DNA gyrase = DNA gyrase (Escherichia coli, UniProt P0AES4+P0AES6); experiment: Inhibition of Escherichia coli DNA gyrase assessed as reduction in supercoiling of relaxed pNO1 DNA measured after 30 mins by fluorescence assay

In the case of `Cc1[nH]c(C(=O)Nc2nc3c(OCc4ccsc4)cc(C(=O)O)cc3s2)c(Cl)c1Cl`, the selectivity ratio [1] is reported as 13, the IC50 [2] is reported as 84 nM and the MIC (Staphylococcus aureus [3]) is reported as 0.25 µg/mL (≈ 0.518 µM). For the same compound, the MIC (Staphylococcus aureus [4]) was 0.0625 µg/mL (≈ 0.13 µM), the MIC (Enterococcus faecalis) was 0.0156 µg/mL (≈ 0.0323 µM) and the MIC (Acinetobacter baumannii [5]) was 1 µg/mL (≈ 2.07 µM). The MIC (Klebsiella pneumoniae) was 2 µg/mL (≈ 4.15 µM), the MIC (Escherichia coli [6]) was 4 µg/mL (≈ 8.29 µM) and the MIC (Staphylococcus aureus [7]) was 0.25 µg/mL (≈ 0.518 µM). For the same compound, the MIC (Staphylococcus aureus [8]) was 0.125 µg/mL (≈ 0.259 µM), the MIC (Staphylococcus aureus [9]) was 0.0313 µg/mL (≈ 0.0649 µM) and the MIC (Escherichia coli [10]) was over 64 µg/mL. The MIC (Escherichia coli [11]) was 0.125 µg/mL, the MIC (Escherichia coli [12]) was 2 µg/mL and the MIC (Acinetobacter baumannii [13]) was 0.5 µg/mL (≈ 1.04 µM). For the same compound, the MIC (Escherichia coli [14]) was 1 µg/mL (≈ 2.07 µM), the MIC (Escherichia coli [15]) was 2 µg/mL (≈ 4.15 µM) and the MIC (Escherichia coli [16]) was 2 µg/mL (≈ 4.15 µM). For the same compound, the INH [17] was 45 µM, the Ratio (Staphylococcus aureus [18]) was 4 and the Ratio (Staphylococcus aureus [19]) was 2. It also gave a Ratio (Staphylococcus aureus [20]) of 2, a Ratio (Staphylococcus aureus [21]) of 2 and a Ratio (Escherichia coli [22]) of 8. For the same compound, the selectivity ratio [23] was 450, the selectivity ratio [24] was 54 and the selectivity ratio [25] was 495. It also gave a selectivity ratio [26] of 123, a selectivity ratio [27] of 247 and a selectivity ratio [28] of 1920. The selectivity ratio [29] was 478, the Activity [30] was “Non-Toxic” and the Activity [31] was “Non-Toxic”. For the same compound, the Drug metabolism [32] was “Metabolite_Detected”, the Drug metabolism [33] was “Metabolite_Detected” and the IC50 (DNA gyrase) was under 10 nM.
